Laboratory results published in ChEMBL document CHEMBL3352534, “A prodrug strategy for the oral delivery of a poorly soluble HCV NS5B thumb pocket 1 polymerase inhibitor using self-emulsifying drug delivery systems (SEDDS)” (Bioorg Med Chem Lett, 2015).
≈ marks a conversion by molar mass, not a printed value.

Columns and labels:
[1] = tested on: Liver microsome; experiment: Prodrug conversion in rat liver microsomes assessed as half life
[2] = tested on: Liver microsome; experiment: Prodrug conversion in human liver microsomes assessed as half life
[3] = Prodrug solubility in capmul; format: ADME
[4] = Prodrug solubility in solutol; format: ADME
[5] = Prodrug solubility in Labrasol; format: ADME
[6] = Dissociation constant, pKa of the compound; format: physicochemical
[7] = tested on: Rattus norvegicus; experiment: (§1) Cmax in rat plasma at 10 mg/kg, po using 10.6% PEG400, 5.4% Cremophor EL, 2.6% Labrasol, 1.4% Capmul MCM in water (80%) vehicle; format: ADME, organism-based; parameters: dose 10 mg/kg, route oral; settings: in vivo, BLD = below limit of detection
In short: (§2)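 Fasted rats were given a single 10 mg/kg oral dose, with n = 3 per dose and route. Plasma was extracted by solid-phase extraction. Analysis used HPLC with diode-array UV (200–400 nm, peak height at best S/N) or LC/MS. Calibration standards were made in blank plasma, with LOQ 7–14 ng/mL. Parameters came from noncompartmental analysis.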

[8] = tested on: Rattus norvegicus; experiment: AUC in rat plasma at 10 mg/kg, po using 10.6% PEG400, 5.4% Cremophor EL, 2.6% Labrasol, 1.4% Capmul MCM in water (80%) vehicle; format: ADME, organism-based; parameters: dose 10 mg/kg, route oral; settings: in vivo, BLD = below limit of detection; in short: as §2
[9] = tested on: Rattus norvegicus; experiment: Cmax in rat plasma assessed as (E)-3-(4-(1-(2-(5-chloropyrimidin-2-yl)-3-cyclopentyl-1-methyl-1H-indole-6-carboxamido)cyclobutanecarboxamido)-2-ethoxyphenyl)acrylic acid at 10 mg/kg, po using 10.6% PEG400, 5.4% Cremophor EL, 2.6% Labrasol, 1.4% Capmul MCM in water (80%) vehicle; format: ADME, organism-based; parameters: dose 10 mg/kg, route oral; settings: in vivo; in short: as §2
[10] = tested on: Rattus norvegicus; experiment: AUC in rat plasma assessed as (E)-3-(4-(1-(2-(5-chloropyrimidin-2-yl)-3-cyclopentyl-1-methyl-1H-indole-6-carboxamido)cyclobutanecarboxamido)-2-ethoxyphenyl)acrylic acid at 10 mg/kg, po using 10.6% PEG400, 5.4% Cremophor EL, 2.6% Labrasol, 1.4% Capmul MCM in water (80%) vehicle; format: ADME, organism-based; parameters: dose 10 mg/kg, route oral; settings: in vivo; in short: as §2
[11] = tested on: Rattus norvegicus; experiment: (§3) Cmax in rat plasma at 10 mg/kg, po using 0.5% Methyl cellulose, 0.3% Tween-80, 1% N-methylpyrrolidone in water vehicle; format: ADME, organism-based; parameters: dose 10 mg/kg, route oral; settings: in vivo, BLD = below limit of detection; in short: as §2
[12] = tested on: Rattus norvegicus; experiment: (§4) AUC in rat plasma at 10 mg/kg, po using 0.5% Methyl cellulose, 0.3% Tween-80, 1% N-methylpyrrolidone in water vehicle; format: ADME, organism-based; parameters: dose 10 mg/kg, route oral; settings: in vivo, BLD = below limit of detection; in short: as §2
[13] = tested on: Rattus norvegicus; experiment: Cmax in rat plasma assessed as (E)-3-(4-(1-(2-(5-chloropyrimidin-2-yl)-3-cyclopentyl-1-methyl-1H-indole-6-carboxamido)cyclobutanecarboxamido)-2-ethoxyphenyl)acrylic acid at 10 mg/kg, po using 0.5% Methyl cellulose, 0.3% Tween-80, 1% N-methylpyrrolidone in water vehicle; format: ADME, organism-based; parameters: dose 10 mg/kg, route oral; settings: in vivo; in short: as §2
[14] = tested on: Rattus norvegicus; experiment: AUC in rat plasma assessed as (E)-3-(4-(1-(2-(5-chloropyrimidin-2-yl)-3-cyclopentyl-1-methyl-1H-indole-6-carboxamido)cyclobutanecarboxamido)-2-ethoxyphenyl)acrylic acid at 10 mg/kg, po using 0.5% Methyl cellulose, 0.3% Tween-80, 1% N-methylpyrrolidone in water vehicle; format: ADME, organism-based; parameters: dose 10 mg/kg, route oral; settings: in vivo; in short: as §2
[15] = Solubility of the compound at pH 6.8; format: physicochemical; settings: buffer
[16] = tested on: Rattus norvegicus; experiment: Oral bioavailability in rat assessed as (E)-3-(4-(1-(2-(5-chloropyrimidin-2-yl)-3-cyclopentyl-1-methyl-1H-indole-6-carboxamido)cyclobutanecarboxamido)-2-ethoxyphenyl)acrylic acid at 10 mg/kg using 10.6% PEG400, 5.4% Cremophor EL, 2.6% Labrasol, 1.4% Capmul MCM in water (80%) vehicle; format: ADME, organism-based; settings: in vivo
[17] = tested on: Rhesus monkey; experiment: Oral bioavailability in monkey assessed as (E)-3-(4-(1-(2-(5-chloropyrimidin-2-yl)-3-cyclopentyl-1-methyl-1H-indole-6-carboxamido)cyclobutanecarboxamido)-2-ethoxyphenyl)acrylic acid at 10 mg/kg using 10.6% PEG400, 5.4% Cremophor EL, 2.6% Labrasol, 1.4% Capmul MCM in water (80%) vehicle; format: ADME, organism-based, Macaca mulatta; settings: in vivo
[18] = tested on: Canis familiaris; experiment: Oral bioavailability in dog assessed as (E)-3-(4-(1-(2-(5-chloropyrimidin-2-yl)-3-cyclopentyl-1-methyl-1H-indole-6-carboxamido)cyclobutanecarboxamido)-2-ethoxyphenyl)acrylic acid at 10 mg/kg using 10.6% PEG400, 5.4% Cremophor EL, 2.6% Labrasol, 1.4% Capmul MCM in water (80%) vehicle; format: ADME, organism-based, Canis lupus familiaris; settings: in vivo
[19] = AUC in dog at 10 mg/kg, po using 10.6% PEG400, 5.4% Cremophor EL, 2.6% Labrasol, 1.4% Capmul MCM in water (80%) vehicle; format: ADME, organism-based, Canis lupus familiaris; parameters: dose 10 mg/kg, route oral; settings: plasma
[20] = tested on: Plasma; experiment: Prodrug conversion in rat plasma assessed as half life; format: ADME, cell-free
In short: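 Rat plasma (from centrifuged whole blood) was incubated with 2 µM compound at 37 °C. Samples were quenched 1:3 with acetonitrile/methanol 1:1, centrifuged and analysed by HPLC-PDA. Half-life was taken as 0.693/first-order rate of loss of the starting compound.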

[21] = Prodrug solubility in PEG400; format: ADME
[22] = as §1; format: ADME, organism-based; parameters: dose 10 mg/kg, route oral; settings: plasma; in short: as §2
[23] = tested on: Rattus norvegicus; experiment: AUC in rat assessed as (E)-3-(4-(1-(2-(5-chloropyrimidin-2-yl)-3-cyclopentyl-1-methyl-1H-indole-6-carboxamido)cyclobutanecarboxamido)-2-ethoxyphenyl)acrylic acid at 2 mg/kg, iv; format: ADME, organism-based, Plasma; parameters: dose 2 mg/kg, route intravenous; settings: in vivo
In short: (§5)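 Overnight-fasted rats received 2 mg/kg IV in 70% PEG400:30% water, n = 3. Plasma parent drug was quantified after solid-phase extraction by HPLC-UV or LC/MS against blank-plasma calibration standards (LOQ 7–14 ng/mL). Noncompartmental analysis gave the PK parameters.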

[24] = tested on: Rattus norvegicus; experiment: Mean residence time in rat assessed as (E)-3-(4-(1-(2-(5-chloropyrimidin-2-yl)-3-cyclopentyl-1-methyl-1H-indole-6-carboxamido)cyclobutanecarboxamido)-2-ethoxyphenyl)acrylic acid at 2 mg/kg, iv; format: ADME, organism-based; parameters: dose 2 mg/kg, route intravenous; settings: in vivo; in short: as §5
[25] = tested on: Rattus norvegicus; experiment: Half life in rat assessed as (E)-3-(4-(1-(2-(5-chloropyrimidin-2-yl)-3-cyclopentyl-1-methyl-1H-indole-6-carboxamido)cyclobutanecarboxamido)-2-ethoxyphenyl)acrylic acid at 2 mg/kg, iv; format: ADME, organism-based; parameters: dose 2 mg/kg, route intravenous; settings: in vivo; in short: as §5
[26] = tested on: Rattus norvegicus; experiment: Volume of distribution at steady state in rat assessed as (E)-3-(4-(1-(2-(5-chloropyrimidin-2-yl)-3-cyclopentyl-1-methyl-1H-indole-6-carboxamido)cyclobutanecarboxamido)-2-ethoxyphenyl)acrylic acid at 2 mg/kg, iv; format: ADME, organism-based; parameters: dose 2 mg/kg, route intravenous; settings: in vivo; in short: as §5
[27] = tested on: Rhesus monkey; experiment: AUC in monkey assessed as (E)-3-(4-(1-(2-(5-chloropyrimidin-2-yl)-3-cyclopentyl-1-methyl-1H-indole-6-carboxamido)cyclobutanecarboxamido)-2-ethoxyphenyl)acrylic acid at 10 mg/kg using 10.6% PEG400, 5.4% Cremophor EL, 2.6% Labrasol, 1.4% Capmul MCM in water (80%) vehicle; format: ADME, organism-based, Macaca mulatta, Plasma; parameters: dose 10 mg/kg; settings: in vivo
[28] = tested on: Canis familiaris; experiment: AUC in dog assessed as (E)-3-(4-(1-(2-(5-chloropyrimidin-2-yl)-3-cyclopentyl-1-methyl-1H-indole-6-carboxamido)cyclobutanecarboxamido)-2-ethoxyphenyl)acrylic acid at 10 mg/kg using 10.6% PEG400, 5.4% Cremophor EL, 2.6% Labrasol, 1.4% Capmul MCM in water (80%) vehicle; format: ADME, organism-based, Canis lupus familiaris, Plasma; parameters: dose 10 mg/kg; settings: in vivo
[29] = tested on: Plasma; experiment: Prodrug conversion in human plasma assessed as half life
[30] = Prodrug conversion in simulated gastric fluid assessed as half life; format: ADME; settings: simulated gi fluid
In short: (§6)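 Incubations used 2 µM compound at 37 °C in either SGF (0.2% NaCl/HCl, pH 1.2, pepsin 3.2 mg/mL) or SIF (KH2PO4/NaOH, pH 7.5, pancreatin 10 mg/mL). Samples were quenched 1:2 with acetonitrile/methanol 1:1 and analysed by HPLC. t1/2 = 0.693/first-order disappearance rate.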

[31] = tested on: Intestine; experiment: Prodrug conversion in rat intestinal microsomes assessed as half life
[32] = Prodrug conversion in simulated intestinal fluid assessed as half life; format: ADME; settings: simulated gi fluid; in short: as §6
[33] = Prodrug conversion in human intestinal microsomes assessed as half life
[34] = as §3; format: ADME, organism-based; parameters: dose 10 mg/kg, route oral; settings: plasma; in short: as §2
[35] = as §4; format: ADME, organism-based; parameters: dose 10 mg/kg, route oral; settings: plasma; in short: as §2

**Q.** For CCOc1cc(NC(=O)C2(NC(=O)c3ccc4c(C5CCCC5)c(-c5ncc(Cl)cn5)n(C)c4c3)CCC2)ccc1/C=C/C(=O)OCC(=O)N1CCN(C)CC1, which t1/2 [1] is on record?
**A.** 9 min

**Q.** What about the t1/2 [2] of the same compound?
**A.** 21 min

**Q.** And the solubility [3]?
**A.** < 100 mg/mL

**Q.** What about the solubility [4] of the same compound?
**A.** < 100 mg/mL

**Q.** What about the solubility [5] of the same compound?
**A.** < 100 mg/mL

**Q.** And the pKa [6]?
**A.** 6.6

**Q.** And the Cmax [7]?
**A.** BLD

**Q.** And the AUC [8]?
**A.** BLD

**Q.** And the Cmax [9]?
**A.** 260 nM

**Q.** And the AUC [10]?
**A.** 1.5 µM·h

**Q.** Which results are given for CCOc1cc(NC(=O)C2(NC(=O)c3ccc4c(C5CCCC5)c(-c5ncc(Cl)cn5)n(C)c4c3)CCC2)ccc1/C=C/C(=O)OCOP(=O)(O)OC(C)(C)C?
**A.** t1/2 [1]: 8 min; t1/2 [2]: 89 min; Cmax [11]: BLD; AUC [12]: BLD; Cmax [13]: 80 nM; AUC [14]: 0.49 µM·h; solubility [15]: 0.781 mg/mL (≈ 0.966 mM)

**Q.** What does the source list for CCOc1cc(NC(=O)C2(NC(=O)c3ccc4c(C5CCCC5)c(-c5ncc(Cl)cn5)n(C)c4c3)CCC2)ccc1/C=C/C(=O)OCC(=O)N(C)C?
**A.** F [16]: 38%; F [17]: 35%; F [18]: 4%; AUC [19]: 0.69 µM·h; t1/2 [20]: 86 min; solubility [3]: > 100 mg/mL; solubility [4]: > 200 mg/mL; solubility [5]: > 200 mg/mL; solubility [21]: > 200 mg/mL; Cmax [22]: 20 nM; AUC [8]: BLD; Cmax [9]: 9200 nM; AUC [10]: 38.5 µM·h; AUC [23]: 10.5 µM·h; MRT [24]: 168 min; t1/2 [25]: 126 min; Vdss [26]: 0.73 L/kg; AUC [27]: 26 µM·h; AUC [28]: 11.5 µM·h

**Q.** Which t1/2 [29] does the source give for CCOc1cc(NC(=O)C2(NC(=O)c3ccc4c(C5CCCC5)c(-c5ncc(Cl)cn5)n(C)c4c3)CCC2)ccc1/C=C/C(=O)OCC(=O)N1CCOCC1 here?
**A.** > 300 min

**Q.** And the t1/2 [20]?
**A.** 110 min

**Q.** What about the t1/2 [30] of the same compound?
**A.** 51 min

**Q.** And the t1/2 [31]?
**A.** 76 min

**Q.** What about the t1/2 [32] of the same compound?
**A.** 190 min

**Q.** And the t1/2 [1]?
**A.** 44 min

**Q.** And the t1/2 [33]?
**A.** 205 min

**Q.** And the t1/2 [2]?
**A.** 48 min

**Q.** What about the solubility [3] of the same compound?
**A.** < 15 mg/mL

**Q.** What about the solubility [4] of the same compound?
**A.** < 15 mg/mL

**Q.** And the solubility [5]?
**A.** < 30 mg/mL

**Q.** And the Cmax [7]?
**A.** BLD

**Q.** What about the AUC [8] of the same compound?
**A.** BLD

**Q.** What about the Cmax [9] of the same compound?
**A.** 4000 nM

**Q.** What about the AUC [10] of the same compound?
**A.** 19.3 µM·h

**Q.** Which results are given for CCOc1cc(NC(=O)C2(NC(=O)c3ccc4c(C5CCCC5)c(-c5ncc(Cl)cn5)n(C)c4c3)CCC2)ccc1/C=C/C(=O)OCOP(=O)(O)O?
**A.** t1/2 [30]: 78 min; t1/2 [31]: 5 min; t1/2 [1]: 9 min; t1/2 [33]: 28 min; t1/2 [2]: 10 min; Cmax [34]: 50 nM; AUC [35]: 0.09 µM·h; Cmax [13]: 4200 nM; AUC [14]: 14.5 µM·h; solubility [15]: 0.14 mg/mL (≈ 0.186 mM)
